Measurements reported in ChEMBL document CHEMBL1121968, “Phospholipid-nucleoside conjugates. 3. Syntheses and preliminary biological evaluation of 1-beta-D-arabinofuranosylcytosine 5'-monophosphate-L-1,2-dipalmitin and selected 1-beta-D-arabinofuranosylcytosine 5-diphosphate-L-1,2-diacylglycerols” (1982).

Assays:
Mus musculus [1] = test: Change in weight of mouse on day 8 was measured in L1210 lymphoid leukemia inoculated mice after ip administration at dose of 10 mg/kg/day *5; type: functional; details: route intraperitoneal
Procedure, shortened: (§1)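 C3D2F1/J mice, groups of six, average weight 25 g, were inoculated ip with 1×10^6 L1210 lymphoid leukemia cells following NCI protocol. Dosing was ip, daily, starting 24 h after tumor implantation and continuing through day 5. Body-weight change in g/mouse was recorded on day 8. Pooled controls were 24 mice.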

Mus musculus [2] = test: Median survival time expressed as (T/C) was measured at dose of 20 mg/kg/day X5; 18.0/7.5; type: functional
Procedure, shortened: (§2)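 C3D2F1/J mice (groups of six, av wt 25 g) were inoculated ip with 1×10^6 L1210 lymphoid leukemia cells. Dosing started 24 h after implantation and continued daily through day 5. Read-outs were median survival time of treated versus controls (T/C, 24 controls), %ILS = (T/C − 1)×100, 30-day survivors, and weight change on day 8.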

Mus musculus [3] = test: Median survival time expressed as (T/C) was measured at dose of 10 mg/kg/day *5; 15.0/7.5; type: functional; procedure, shortened: as §2
Mus musculus [4] = test: Percent increase in life span calculated as (T/C-1)X100 at a dose of 20 mg/kg/day X5; type: functional; procedure, shortened: as §2
Mus musculus [5] = organism: Mus musculus; test: Number of mice survived after 30 days; type: functional; procedure, shortened: as §2
Mus musculus [6] = test: Percent increase in life span calculated as (T/C-1)X100 at a dose of 10 mg/kg/day *5; type: functional; procedure, shortened: as §2
[7] = In vitro antiproliferative activity was measured in mouse L1210 lymphoid leukemia cell line; details: read-out: ED50 (the source's name)
Mus musculus [8] = test: Median survival time expressed as (T/C) was measured at dose of 40 mg/kg/day X5; 20.0/7.5; type: functional; procedure, shortened: as §2
Mus musculus [9] = test: Change in weight of mouse on day 8 was measured in L1210 lymphoid leukemia inoculated mice after ip administration at dose of 40 mg/kg/day X5; type: functional; details: route intraperitoneal; procedure, shortened: as §1
Mus musculus [10] = test: Change in weight of mouse on day 8 was measured in L1210 lymphoid leukemia inoculated mice after ip administration at dose of 20 mg/kg/day X5; type: functional; details: route intraperitoneal; procedure, shortened: as §1
MPC-11 [11] = test: In vitro antiproliferative activity was measured in mouse myeloma MPC-11 cell line; type: functional; details: read-out: ED50 (the source's name)
MPC-11 [12] = test: In vitro lethal dose was measured in mouse myeloma MPC-11 cell line; type: functional; details: read-out: LD50 (the source's name)
Mus musculus [13] = test: Percent increase in life span calculated as (T/C-1)X100 at a dose of 40 mg/kg/day X5; type: functional; procedure, shortened: as §2
Mus musculus [14] = test: Median survival time expressed as (T/C) was measured at dose of 10 mg/kg/day *5; 14.0/7.5; type: functional; procedure, shortened: as §2
Mus musculus [15] = test: Change in weight of mouse on day 8 was measured in L1210 lymphoid leukemia inoculated mice after ip administration at dose of 60 mg/kg/day X5; type: functional; details: route intraperitoneal; procedure, shortened: as §1
Mus musculus [16] = test: Median survival time expressed as (T/C) was measured at dose of 60 mg/kg/day x5; 8.5/8.0; type: functional; procedure, shortened: as §2
Mus musculus [17] = test: Median survival time expressed as (T/C) was measured at dose of 40 mg/kg/day X5; 19.0/7.5; type: functional; procedure, shortened: as §2
Mus musculus [18] = test: Percent increase in life span calculated as (T/C-1)X100 at a dose of 60 mg/kg/day X5; type: functional; procedure, shortened: as §2
Mus musculus [19] = test: Change in weight of mouse on day 8 was measured in L1210 lymphoid leukemia inoculated mice after ip administration at dose of 50 mg/kg/day X5; type: functional; details: route intraperitoneal; procedure, shortened: as §1
Mus musculus [20] = test: Median survival time expressed as (T/C) was measured at dose of 50 mg/kg/day *5; 14.0/8.0
Mus musculus [21] = test: Median survival time expressed as (T/C) was measured at dose of 25 mg/kg/day X5; 20.0/7.0
Mus musculus [22] = test: Percent increase in life span calculated as (T/C-1)X100 at a dose of 25 mg/kg/day X5; type: functional; procedure, shortened: as §2
Mus musculus [23] = test: Change in weight of mouse on day 8 was measured in L1210 lymphoid leukemia inoculated mice after ip administration at dose of 25 mg/kg/day X5; type: functional; details: route intraperitoneal; procedure, shortened: as §1
Mus musculus [24] = test: Median survival time expressed as (T/C) was measured at dose of 40 mg/kg/day X5; 24.5/8.5; type: functional; procedure, shortened: as §2
Mus musculus [25] = test: Median survival time expressed as (T/C) was measured at dose of 20 mg/kg/day X5; type: functional; procedure, shortened: as §2
Mus musculus [26] = test: Median survival time expressed as (T/C) was measured at dose of 10 mg/kg/day *5; type: functional; procedure, shortened: as §2
Mus musculus [27] = test: Median survival time expressed as (T/C) was measured at dose of 40 mg/kg/day X5; type: functional; procedure, shortened: as §2

Structure (SMILES)	Weight change (Mus musculus [1])	T/C (Mus musculus [2])	ILS at 20 mg/kg/day (Mus musculus [4])	Survivors (Mus musculus [5])	ILS at 10 mg/kg/day (Mus musculus [6])	EC50 [7]	Weight change (Mus musculus [9])	Weight change (Mus musculus [10])	EC50 (MPC-11 [11])	CC50 (MPC-11 [12])	ILS at 40 mg/kg/day (Mus musculus [13])	further results
CCCCCCCCCCCCCCCCCC(=O)OC[C@H](COP(=O)(O)OP(=O)(O)OC[C@H]1O[C@@H](n2ccc(N)nc2=O)[C@@H](O)[C@@H]1O)OC(=O)CCCCCCCCCCCCCCCCC	1.2 g mouse-1	18 days	140%	0	100%	20 µM	-0.4 g mouse-1	1.1 g mouse-1	195 µM	164 µM	167%	T/C (Mus musculus [3]): 15 days; T/C (Mus musculus [8]): 20 days
CCCCCCCCCCCCCC(=O)OC[C@H](COP(=O)(O)OP(=O)(O)OC[C@H]1O[C@@H](n2ccc(N)nc2=O)[C@@H](O)[C@@H]1O)OC(=O)CCCCCCCCCCCCC	1.8 g mouse-1	18 days	140%	0	87%	16 µM	0.1 g mouse-1	1.15 g mouse-1	15 µM	15.2 µM	153%	T/C (Mus musculus [14]): 14 days; Weight change (Mus musculus [15]): -4.6 g mouse-1; T/C (Mus musculus [16]): 8.5 days; T/C (Mus musculus [17]): 19 days; ILS at 60 mg/kg/day (Mus musculus [18]): 6%
CCCCCCCCCCCCCCCC(=O)OC[C@H](COP(=O)(O)OC[C@H]1O[C@@H](n2ccc(N)nc2=O)[C@@H](O)[C@@H]1O)OC(=O)CCCCCCCCCCCCCCC	–	–	–	0	–	13.4 µM	–	–	–	–	–	Weight change (Mus musculus [19]): 1.7 g mouse-1; T/C (Mus musculus [20]): 14 days
CCCCCCCCCCCCCCCC(=O)OC[C@H](COP(=O)(O)OP(=O)(O)OC[C@H]1O[C@@H](n2ccc(N)nc2=O)[C@@H](O)[C@@H]1O)OC(=O)CCCCCCCCCCCCCCC	–	–	–	1	–	9.6 µM	-1.8 g mouse-1	–	65 µM	68.5 µM	188%	T/C (Mus musculus [21]): 20 days; ILS at 25 mg/kg/day (Mus musculus [22]): 186%; Weight change (Mus musculus [23]): 1.57 g mouse-1; T/C (Mus musculus [24]): 24.5 days
Nc1ccn([C@@H]2O[C@H](CO)[C@@H](O)[C@@H]2O)c(=O)n1 [CYTARABINE]	0.8 g mouse-1	–	65%	0	53%	0.1 µM	0.6 g mouse-1	0.5 g mouse-1	0.99 µM	1.91 µM	65%	T/C (Mus musculus [25]): 14 days; T/C (Mus musculus [26]): 13 days; T/C (Mus musculus [27]): 14 days
